Test results: ChEMBL document CHEMBL2169772, “Discovery of (2S)-1-[4-(2-{6-amino-8-[(6-bromo-1,3-benzodioxol-5-yl)sulfanyl]-9H-purin-9-yl}ethyl)piperidin-1-yl]-2-hydroxypropan-1-one (MPC-3100), a purine-based Hsp90 inhibitor” (J Med Chem, 2012)

What was measured:
[1] = tested on: Liver microsomes; test: (§1) Metabolic stability in human liver microsomes assessed as percent of residual drug in presence of NADPH incubated for 40 mins by LC-ESI-MS/MS method; format: ADME, Microsome; conditions: microsomes, 40 min
In short: (§2)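 Test article incubated in duplicate with human liver microsomes (0.5 mg/mL protein) in 100 mM potassium phosphate pH 7.4. Started with 1 mM NADPH. Stopped with acetonitrile at 0, 10, 20 and 40 min. LC-MS/MS peak area at 40 min reported as percent of 0 min. No-NADPH control incubated for 40 min.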

[2] = tested on: Mus musculus; test: Inhibition of HSP90 in mouse liver assessed as induction of HSP70 mRNA expression at 100 mg/kg, po after 6 hrs relative to control; format: functional
[3] = Lipophilicity, log P of the compound; format: physicochemical; conditions: octanol/water
[4] = target: T1, Heat shock protein HSP90 (Homo sapiens, UniProt P07900+P08238); test: Inhibition of human HSP90 using BODIPY labelled geldanamycin as substrate by fluorescence polarization assay; format: protein assay
[5] = Cytotoxicity against human NCI-ADR-RES cells overexpressing P-gp 1 assessed as inhibition of tumor growth incubated for 72 hrs by luminometry; format: functional, cell-based
In short: (§3)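 Cells seeded at 5000 per well in DMEM with 10% serum and left overnight. Compound added from DMSO dilutions (0.4% DMSO final) for 72 h. After 5 min at room temperature, ATPLite two-step lysis and substrate added, 5 min incubation, then luminescence read. Values are the mean of at least two experiments.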

[6] = Cmax in Swiss nude mouse at 100 mg/kg, po by LC-ESI-MS/MS method; format: ADME, organism-based; design: dose 100 mg/kg, route oral; conditions: in vivo
In short: (§4)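 Single oral gavage in mice, vehicle 40% Captisol in phosphate buffer. EDTA plasma from cardiac puncture. Acetonitrile precipitation with internal standard, then LC-ESI-MS/MS quantitation against a 10–10 000 ng/mL standard curve. Cmax and AUC by noncompartmental analysis.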

[7] = target: T1, Heat shock protein HSP90; test: Inhibition of human HSP90 in HCT116 cells expressing Her2 gene assessed as degradation of Her2 after 4 hrs by luciferase reporter gene assay; format: cell-based; conditions: hct-116
In short: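 HCT116 cells stably transfected with Her2 kinase domain (aa 641–975) fused to firefly luciferase. Seeded at 10 000 per well in DMEM with 10% serum and left overnight. Compound added from DMSO (0.4% final) for 4 h. Steady-Glo added at room temperature for 5 min, then luminescence read.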

[8] = Oral bioavailability in Swiss nude mouse at 10 mg/kg by LC-ESI-MS/MS method; format: ADME, organism-based; conditions: in vivo
In short: (§5)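 Mice dosed by oral gavage, vehicle DMA/PEG300/EtOH/H2O (3/40/12/45, v/v/v/v). Blood drawn by cardiac puncture into EDTA plasma. Three or five animals per time point. Plasma precipitated with acetonitrile plus internal standard. Quantified by LC-ESI-MS/MS against a 10–10 000 ng/mL standard curve with QC samples. Noncompartmental analysis.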

[9] = AUC in Swiss nude mouse at 2.5 mg/kg, iv by LC-ESI-MS/MS method; format: ADME, organism-based; design: dose 2.5 mg/kg, route intravenous; conditions: plasma
In short: (§6)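 Intravenous dose in mice, vehicle DMA/PEG300/EtOH/H2O 3/40/12/45. Sampling at 5, 15, 30, 60, 120, 240, 480 and 720 min, three or five animals per time point. Cardiac-puncture EDTA plasma. Acetonitrile protein precipitation with internal standard, then LC-ESI-MS/MS (10–10 000 ng/mL curve). Parameters by noncompartmental fit.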

[10] = Half life in Swiss nude mouse at 2.5 mg/kg, iv by LC-ESI-MS/MS method; format: ADME, organism-based; design: dose 2.5 mg/kg, route intravenous; conditions: in vivo; in short: as §6
[11] = as §1; format: ADME, Microsome; conditions: liver microsomes, read-out: Stability; in short: as §2
[12] = Tmax in Swiss nude mouse at 10 mg/kg, po by LC-ESI-MS/MS method; format: ADME, organism-based; design: dose 10 mg/kg, route oral; conditions: in vivo; in short: as §5
[13] = Volume of distribution in Swiss nude mouse at 2.5 mg/kg, iv by LC-ESI-MS/MS method; format: ADME, organism-based; design: dose 2.5 mg/kg, route intravenous; conditions: in vivo; in short: as §6
[14] = AUC in Swiss nude mouse at 100 mg/kg, po by LC-ESI-MS/MS method; format: ADME, organism-based; design: dose 100 mg/kg, route oral; conditions: plasma; in short: as §4
[15] = tested on: HCT-116; test: Cytotoxicity against human HCT116 cells assessed as inhibition of tumor growth incubated for 72 hrs by luminometry; format: functional, cell-based; conditions: HCT-116, 72 h; in short: as §3
[16] = AUC in Swiss nude mouse at 10 mg/kg, po by LC-ESI-MS/MS method; format: ADME, organism-based; design: dose 10 mg/kg, route oral; conditions: plasma; in short: as §5
[17] = tested on: Mus musculus; test: Hepatic clearance in Swiss nude mouse at 2.5 mg/kg, iv by LC-ESI-MS/MS method; format: ADME, organism-based, Liver; design: dose 2.5 mg/kg, route intravenous; conditions: in vivo; in short: as §6
[18] = Cmax in Swiss nude mouse at 10 mg/kg, po by LC-ESI-MS/MS method; format: ADME, organism-based; design: dose 10 mg/kg, route oral; conditions: in vivo; in short: as §5
[19] = Oral bioavailability in Swiss nude mouse at 100 mg/kg administered using captisol and phosphate buffer system formulation by LC-ESI-MS/MS method; conditions: in vivo
[20] = tested on: HCT-116; test: Ratio of IC50 for human NCI-ADR-RES cells overexpressing P-gp1 to IC50 for human HCT116 cells; format: functional
[21] = Solubility of compound in phosphate buffer at pH 7.4; format: physicochemical

Stability [1] | IC50 [4] [nM] | IC50 [7] [nM] | bioavailability [8] [%] | remaining at 40 min [11] [%] | SMILES | IC50 [5] [nM] | IC50 [15] [nM] | further results
Unstable |  |  |  |  | Nc1ncnc2c1nc(Sc1cc3c(cc1Br)OCO3)n2CCC1C[C@H]2CC[C@@H](C1)O2 (some centres undefined) |  |  | 
Unstable |  |  |  |  | CN1[C@@H]2CC[C@H]1CC(CCn1c(Sc3cc4c(cc3Br)OCO4)nc3c(N)ncnc31)C2 (some centres undefined) |  |  | 
 | 150 | 70 | 35 | 17 | Nc1ncnc2c1nc(Sc1cc3c(cc1Br)OCO3)n2CCC1CCN(C=O)CC1 | 2800 | 430 | fold change (FC) [2]: 47; logP [3]: 3.42; Cmax [6]: 10900 ng/mL; AUC [9]: 1320 ng·h/mL; half-life [10]: 30 min; Tmax [12]: 60 min; Vd [13]: 1.45 L/kg; AUC [14]: 63900 ng·h/mL; AUC [16]: 1810 ng·h/mL; CLH [17]: 31.65 mL/min/kg; Cmax [18]: 354 ng/mL; bioavailability [19]: > 50%
 | 900 | 320 |  |  | CC(C)N1CCC(CCn2c(Sc3cc4c(cc3Br)OCO4)nc3c(N)ncnc32)CC1 | 7250 | 2580 | Ratio IC50 [20]: 2
 | 80 |  | 0.4 | 75 | Nc1ncnc2c1nc(Sc1cc3c(cc1Br)OCO3)n2CCC(N)C1CC1 (centres undefined) |  |  | solubility [21]: > 100 µM
